Laboratory results taken from ChEMBL document CHEMBL3877328, “Identification of allosteric binding sites for PI3Kα oncogenic mutant specific inhibitor design” (Bioorg Med Chem, 2017).

Key:
[1] = molecular target: T1, Phosphatidylinositol 4,5-bisphosphate 3-kinase catalytic subunit alpha isoform (Homo sapiens, UniProt P42336); experiment: Inhibition of full length PI3Kalpha (unknown origin) assessed as reduction in PIP3 formation at 100 uM using PIP2 as substrate after 45 mins by fluorescence polarization assay relative to control
Outline: (§1)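 Wild-type PI3Kα, either full-length or the p110α/niSH2 construct used for crystallography. Protein was co-expressed in Sf9 cells from p110α and p85α (or niSH2) viruses at MOI ratio 3:2, with J-32 in the medium, and harvested at 48 h. Fragments were added from 10% (v/v) DMSO dilutions and screened at 100 μM. Reactions held 10 μM PIP2 and 25 μM ATP, 45 min at room temperature. PIP3 formation was read by fluorescence polarization.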

[2] = molecular target: PI3-kinase p110-alpha/p85-alpha (Homo sapiens) (UniProt P27986+P42336); experiment: Inhibition of wild type PI3K p110alpha/p85alpha niSH2 (unknown origin) expressed in baculovirus infected sf9 cells assessed as reduction in PIP3 formation at 100 uM using PIP2 as substrate after 45 mins by fluorescence polarization assay relative to control; outline: as §1
[3] = molecular target: T1, Phosphatidylinositol 4,5-bisphosphate 3-kinase catalytic subunit alpha isoform; experiment: Inhibition of full length PI3Kalpha (unknown origin) assessed as reduction in PIP3 formation using PIP2 as substrate after 45 mins by fluorescence polarization assay
Outline: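 Wild-type full-length p110α/p85α PI3Kα, baculovirus-expressed in Sf9 cells, purified. Fluorescence polarization kit detecting PIP3 formation. Reaction with 10 μM PIP2 and 25 μM ATP, 45 min at room temperature. Fragments diluted in 10% (v/v) DMSO. Single-point screen at 100 μM; IC50 from dose-response curves over increasing fragment concentrations.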

T1 sequence (P42336 whole entry, the tested form may be a part, canonical isoform): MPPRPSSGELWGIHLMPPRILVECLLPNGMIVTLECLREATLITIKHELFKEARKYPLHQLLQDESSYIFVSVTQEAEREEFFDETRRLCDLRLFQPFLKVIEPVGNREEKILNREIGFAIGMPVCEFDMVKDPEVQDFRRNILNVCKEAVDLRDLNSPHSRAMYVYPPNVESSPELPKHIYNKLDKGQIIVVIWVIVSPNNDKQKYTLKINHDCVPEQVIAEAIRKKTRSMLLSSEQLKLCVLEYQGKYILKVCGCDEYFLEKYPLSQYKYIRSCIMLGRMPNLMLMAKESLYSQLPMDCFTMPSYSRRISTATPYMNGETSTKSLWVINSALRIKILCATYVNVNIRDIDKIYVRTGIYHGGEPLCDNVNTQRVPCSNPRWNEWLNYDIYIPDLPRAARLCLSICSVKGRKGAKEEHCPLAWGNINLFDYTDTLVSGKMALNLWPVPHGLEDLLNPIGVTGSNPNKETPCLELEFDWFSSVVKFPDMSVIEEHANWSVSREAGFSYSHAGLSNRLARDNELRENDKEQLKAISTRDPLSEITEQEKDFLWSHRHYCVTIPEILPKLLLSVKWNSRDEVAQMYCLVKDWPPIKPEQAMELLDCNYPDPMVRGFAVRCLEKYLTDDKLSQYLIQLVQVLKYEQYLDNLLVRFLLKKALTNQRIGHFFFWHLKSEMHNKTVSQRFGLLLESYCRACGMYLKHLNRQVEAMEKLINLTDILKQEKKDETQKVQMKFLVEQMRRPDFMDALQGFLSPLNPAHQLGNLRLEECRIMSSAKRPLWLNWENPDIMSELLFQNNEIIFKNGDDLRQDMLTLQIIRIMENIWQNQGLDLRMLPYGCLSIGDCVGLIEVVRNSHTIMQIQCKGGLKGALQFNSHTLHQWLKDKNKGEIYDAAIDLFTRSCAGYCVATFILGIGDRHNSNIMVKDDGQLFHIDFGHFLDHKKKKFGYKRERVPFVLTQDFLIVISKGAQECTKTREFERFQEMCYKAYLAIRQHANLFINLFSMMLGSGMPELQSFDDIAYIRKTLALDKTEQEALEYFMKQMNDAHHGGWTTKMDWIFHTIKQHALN

SMILES: O=C(O)CCc1ccc(O)cc1
- inhibition [1]: < 25%
- inhibition [2]: < 25%

SMILES: Oc1ccccc1O [CATECHOL]
- IC50 [3]: 33 µM
- inhibition [1]: 87%

SMILES: CC1C(=O)CCCC1=O
- inhibition [1]: < 25%
- inhibition [2]: < 25%

SMILES: O=C(O)c1ccccc1O
- inhibition [1]: < 25%
- inhibition [2]: < 25%

SMILES: Nc1ccccc1CO
- inhibition [1]: < 25%
- inhibition [2]: < 25%

SMILES: Cc1c(N)cccc1N
- IC50 [3]: 20 µM
- inhibition [1]: 92%

SMILES: OC1CCC(O)CC1 (configuration not stated)
- inhibition [1]: < 25%
- inhibition [2]: < 25%

SMILES: Oc1cccnc1
- inhibition [1]: < 25%
- inhibition [2]: < 25%

SMILES: Cc1cccc(N)n1
- inhibition [1]: < 25%
- inhibition [2]: < 25%

SMILES: N#Cc1cccc(N)c1
- inhibition [1]: < 25%
- inhibition [2]: < 25%

SMILES: Nc1ccc2c(c1)CN=N2
- inhibition [1]: < 25%
- inhibition [2]: < 25%

SMILES: O=c1[nH]c(=O)c2nccnc2[nH]1
- inhibition [1]: < 25%
- inhibition [2]: < 25%

SMILES: CC(C)(C)OC(=O)N1CCC(N)CC1
- inhibition [1]: < 25%
- inhibition [2]: < 25%

SMILES: Cc1cc2ccccc2[nH]1
- inhibition [1]: < 25%
- inhibition [2]: < 25%

SMILES: NS(=O)(=O)c1ccccc1Cl
- inhibition [1]: < 25%
- inhibition [2]: < 25%

SMILES: O=c1[nH]cc(F)c(=O)[nH]1
- inhibition [1]: < 25%
- inhibition [2]: < 25%

SMILES: Cc1cc(C)nc(N)c1
- inhibition [1]: < 25%
- inhibition [2]: < 25%

SMILES: Nc1ccc2[nH]c(C(F)(F)F)nc2c1
- inhibition [1]: < 25%
- inhibition [2]: < 25%

SMILES: Nc1nc2ccccc2[nH]1
- inhibition [1]: < 25%
- inhibition [2]: < 25%

SMILES: COc1ccccc1C(=O)O
- inhibition [1]: < 25%
- inhibition [2]: < 25%

SMILES: Cc1ccnc(N)c1[N+](=O)[O-]
- inhibition [1]: < 25%
- inhibition [2]: < 25%
